Assays:
Format in all cases: functional
[1] = system: Nc1ncnc2c1ncn2[C@@H]1O[C@H](COP(=O)(O)OP(=O)(O)OP(=O)(O)O)[C@@H](O)[C@H]1O; test: Steady-state kinetic constant for Hepatitis C Virus NS5BRdRp; details: Hepacivirus hominis
In short: (§1)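 HCV NS5B, C-terminal His-tag with 21-residue truncation, 1 µM. Template 5′-AAAAAAAUGC-3′ and [5′-33P]GpC primer each at 20 µM. Buffer 50 mM HEPES pH 7.3, 10 mM DTT, 5 mM MgCl2; 15 min at 30 °C. Substrate varied from Km/2 to 10Km; EDTA quench, denaturing urea-PAGE. Initial velocities fitted to Michaelis-Menten for Km and Vmax; efficiency taken as Vmax/Km.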

[2] = system: Nc1ncnc2c1ncn2[C@@H]1O[C@H](COP(=O)(O)OP(=O)(O)OP(=O)(O)O)[C@@H](O)[C@H]1O; test: Incorporation efficiency for Hepatitis C Virus NS5BRdRp; details: Hepacivirus hominis; in short: as §1
[3] = target: RNA-directed RNA polymerase (Hepacivirus hominis) (UniProt O39930); test: Ratio of steady state kinetic constant and incorporation efficiency for Hepatitis C Virus NS5BRdRp; in short: as §1

| Compound | Km [1] [µM] | Vmax [2] [µM/min] | Ratio [3] |
| --- | --- | --- | --- |
| RNA-directed RNA polymerase (Hepacivirus hominis), O39930 | 133 | 0.23 |  |
| Nc1ncnc2c1ncn2[C@@H]1O[C@H](COP(=O)(O)OP(=O)(O)OP(=O)(O)O)[C@@H](O)[C@H]1O |  |  | 0.0017 |
| Nc1ncnc2c1ncn2[C@@H]1O[C@H](OCP(=O)(O)OP(=O)(O)OP(=O)(O)O)[C@@H](O)[C@H]1O |  |  | 1.2e-05 |
| Nc1ncnc2c1ncn2[C@@H]1O[C@H](CCP(=O)(O)OP(=O)(O)OP(=O)(O)O)[C@@H](O)[C@H]1O |  |  | 0.00019 |

Reference: ChEMBL document CHEMBL1143599, “Design, synthesis, and antiviral activity of adenosine 5'-phosphonate analogues as chain terminators against hepatitis C virus” (J Med Chem, 2005)
